The source made the active and inactive calls.
Experiments:
[1] = tested on: Rattus norvegicus; assay: Antinociceptive activity in Sprague-Dawley rat at 1 mg/kg, ip after 30 mins by tail flick test; assay type: functional; settings: for MPE: route intraperitoneal
Outline: (§1)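 Male Sprague-Dawley rats, housed singly at 21 °C on a 12 h light-dark cycle, tested in the light phase. Drug given ip in saline (100-500 µL). Tail flick: radiant heat from a 300 W bulb focused on the tail tip, withdrawal latency recorded. Pre-drug responders above 75% of cut-off excluded. Testing was blinded. Results are %MPE at 15 and 30 min and duration (h), mean of 12 animals, Mann-Whitney U-test.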

[2] = tested on: Rattus norvegicus; assay: Antinociceptive activity in Sprague-Dawley rat at 5 mg/kg, ip after 30 mins by tail flick test; assay type: functional; settings: for MPE: route intraperitoneal; outline: as §1
[3] = tested on: Rattus norvegicus; assay: Antinociceptive activity in Sprague-Dawley rat assessed as effect on mechanical nociceptive threshold at 1 to 5 mg/kg, ip after 30 mins by paw pressure test; assay type: functional, organism-based
Outline: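 Male Sprague-Dawley rats, drug given ip in saline. Paw pressure test run before tail flick in each animal. Operator blinded to treatment. Rats with pre-drug responses above 75% of cut-off excluded. Read-out taken 30 min post-injection. Statistics by Mann-Whitney U-test.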

[4] = tested on: Rattus norvegicus; assay: Antinociceptive activity in Sprague-Dawley rat assessed as duration of antinociception at 5 mg/kg, ip by tail flick test; assay type: functional; settings: route intraperitoneal; outline: as §1
[5] = tested on: Rattus norvegicus; assay: Antinociceptive activity in Sprague-Dawley rat at 5 mg/kg, ip after 15 mins by tail flick test; assay type: functional; settings: route intraperitoneal; outline: as §1
[6] = tested on: Rattus norvegicus; assay: Antinociceptive activity in Sprague-Dawley rat assessed as duration of antinociception at 0.05 mg/kg, ip by tail flick test; assay type: functional; settings: route intraperitoneal; outline: as §1
[7] = tested on: Rattus norvegicus; assay: Antinociceptive activity in Sprague-Dawley rat at 0.05 mg/kg, ip after 15 mins by tail flick test; assay type: functional; settings: route intraperitoneal; outline: as §1
[8] = tested on: Rattus norvegicus; assay: Antinociceptive activity in Sprague-Dawley rat assessed as duration of antinociception at 0.5 mg/kg, ip by tail flick test; assay type: functional; settings: route intraperitoneal; outline: as §1
[9] = tested on: Rattus norvegicus; assay: Antinociceptive activity in Sprague-Dawley rat at 1 mg/kg, ip after 15 mins by tail flick test; assay type: functional; settings: route intraperitoneal; outline: as §1
[10] = tested on: Rattus norvegicus; assay: Antinociceptive activity in Sprague-Dawley rat at 0.01 to 5 mg/kg, ip by tail flick test in presence of naloxone; assay type: functional, organism-based
Outline: (§2)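 Antinociception in male Sprague-Dawley rats given drug ip in saline and measured by tail flick or paw pressure. Reversal tested with naloxone, stated as 5 mg/kg ip in the table footnote and as 0.1 mg/kg in the text.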

[11] = tested on: Rattus norvegicus; assay: Antinociceptive activity in Sprague-Dawley rat at 0.5 mg/kg, ip after 15 mins by tail flick test; assay type: functional; settings: route intraperitoneal; outline: as §1
[12] = tested on: Rattus norvegicus; assay: Antinociceptive activity in Sprague-Dawley rat at 0.1 mg/kg, ip after 30 mins by tail flick test; assay type: functional; settings: route intraperitoneal; outline: as §1
[13] = tested on: Rattus norvegicus; assay: Antinociceptive activity in Sprague-Dawley rat at 0.1 mg/kg, ip administered once daily for 9 days measured daily after 30 mins by tail flick test; assay type: functional; settings: route intraperitoneal
Outline: (§3)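 Separate groups of male Sprague-Dawley rats (250-300 g) dosed ip once daily for 9 consecutive days. Tail flick latency (radiant heat to tail tip) measured daily 30 min after each injection. Response expressed as %MPE.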

[14] = tested on: Rattus norvegicus; assay: Antinociceptive activity in Sprague-Dawley rat assessed as duration of antinociception at 1 mg/kg, ip by tail flick test; assay type: functional; settings: route intraperitoneal; outline: as §1
[15] = tested on: Rattus norvegicus; assay: Antinociceptive activity in ip dosed Sprague-Dawley rat at after 30 mins by tail flick test; assay type: functional, organism-based; outline: as §1
[16] = tested on: Rattus norvegicus; assay: Antinociceptive activity in Sprague-Dawley rat assessed as effect on mechanical nociceptive threshold at 1 to 5 mg/kg, ip by paw pressure test in presence of naloxone; assay type: functional, organism-based; outline: as §2
[17] = tested on: Rattus norvegicus; assay: Antinociceptive activity in Sprague-Dawley rat assessed as duration of antinociception at 0.02 mg/kg, ip by tail flick test; assay type: functional; settings: route intraperitoneal; outline: as §1
[18] = tested on: Rattus norvegicus; assay: Antinociceptive activity in Sprague-Dawley rat at 0.02 mg/kg, ip after 30 mins by tail flick test; assay type: functional; settings: route intraperitoneal; outline: as §1
[19] = tested on: Rattus norvegicus; assay: Toxicity in Sprague-Dawley rat assessed as depression of mean arterial blood pressure at 1 mg/kg, iv administered for 60 secs measured for 30 mins; assay type: organism-based; parameters: dose 1 mg/kg, route intravenous; settings: in vivo, 0.5 h
Outline: (§4)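 Male Sprague-Dawley rats (250-300 g) under urethane anaesthesia (1.25 g/kg ip), kept at 37 °C, tracheotomised, with carotid and jugular cannulae. After ≥1 h stabilisation and a saline infusion, drug was given iv in saline over 60 ± 20 s. MAP, SAP, DAP and HR recorded for 30 min as % change from time zero. Student's t test and Newman-Keuls.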

[20] = tested on: Rattus norvegicus; assay: Antinociceptive activity in Sprague-Dawley rat assessed as duration of antinociception at 0.01 mg/kg, ip by tail flick test; assay type: functional; settings: route intraperitoneal; outline: as §1
[21] = tested on: Rattus norvegicus; assay: Antinociceptive activity in Sprague-Dawley rat at 0.05 mg/kg, ip after 30 mins by tail flick test; assay type: functional; settings: route intraperitoneal; outline: as §1
[22] = organism: Rattus norvegicus; assay: Toxicity in Sprague-Dawley rat assessed as body weight loss; assay type: organism-based; settings: in vivo
[23] = tested on: Rattus norvegicus; assay: Antinociceptive activity in Sprague-Dawley rat at 0.2 mg/kg, ip after 15 mins by tail flick test; assay type: functional; settings: route intraperitoneal; outline: as §1
[24] = tested on: Rattus norvegicus; assay: Antinociceptive activity in Sprague-Dawley rat at 0.02 mg/kg, ip after 15 mins by tail flick test; assay type: functional; settings: route intraperitoneal; outline: as §1
[25] = tested on: Rattus norvegicus; assay: Antinociceptive activity in Sprague-Dawley rat at 0.5 mg/kg, ip after 30 mins by tail flick test; assay type: functional; settings: route intraperitoneal; outline: as §1
[26] = tested on: Rattus norvegicus; assay: Antinociceptive activity in Sprague-Dawley rat at 0.05 mg/kg, ip administered once daily for 9 days measured daily after 30 mins by tail flick test; assay type: functional; settings: route intraperitoneal; outline: as §3
[27] = tested on: Rattus norvegicus; assay: Antinociceptive activity in Sprague-Dawley rat assessed as duration of antinociception at 0.2 mg/kg, ip by tail flick test; assay type: functional; settings: route intraperitoneal; outline: as §1
[28] = tested on: Rattus norvegicus; assay: Toxicity in Sprague-Dawley rat assessed as depression of heart rate at 1 mg/kg, iv administered for 60 secs measured for 30 mins; assay type: organism-based; parameters: dose 1 mg/kg, route intravenous; settings: in vivo, 0.5 h; outline: as §4
[29] = tested on: Rattus norvegicus; assay: Antinociceptive activity in Sprague-Dawley rat at 5 mg/kg, ip administered once daily for 9 days measured daily after 30 mins by tail flick test; assay type: functional; settings: route intraperitoneal; outline: as §3
[30] = tested on: Rattus norvegicus; assay: Antinociceptive activity in Sprague-Dawley rat at 0.2 mg/kg, ip after 30 mins by tail flick test; assay type: functional; settings: route intraperitoneal; outline: as §1
[31] = tested on: Rattus norvegicus; assay: Antinociceptive activity in Sprague-Dawley rat at 1 mg/kg, ip administered once daily for 9 days measured daily after 30 mins by tail flick test; assay type: functional; settings: route intraperitoneal; outline: as §3
[32] = tested on: Rattus norvegicus; assay: Antinociceptive activity in Sprague-Dawley rat assessed as duration of antinociception at 0.1 mg/kg, ip by tail flick test; assay type: functional; settings: route intraperitoneal; outline: as §1
[33] = tested on: Rattus norvegicus; assay: Antinociceptive activity in Sprague-Dawley rat at 0.1 mg/kg, ip after 15 mins by tail flick test; assay type: functional; settings: route intraperitoneal; outline: as §1
[34] = tested on: Rattus norvegicus; assay: Antinociceptive activity in Sprague-Dawley rat at 0.01 mg/kg, ip after 30 mins by tail flick test; assay type: functional; settings: route intraperitoneal; outline: as §1
[35] = molecular target: Mu-type opioid receptor (Rattus norvegicus) (UniProt P33535); settings: HEK293
Sequence of Mu-type opioid receptor (Rattus norvegicus) (P33535 whole entry): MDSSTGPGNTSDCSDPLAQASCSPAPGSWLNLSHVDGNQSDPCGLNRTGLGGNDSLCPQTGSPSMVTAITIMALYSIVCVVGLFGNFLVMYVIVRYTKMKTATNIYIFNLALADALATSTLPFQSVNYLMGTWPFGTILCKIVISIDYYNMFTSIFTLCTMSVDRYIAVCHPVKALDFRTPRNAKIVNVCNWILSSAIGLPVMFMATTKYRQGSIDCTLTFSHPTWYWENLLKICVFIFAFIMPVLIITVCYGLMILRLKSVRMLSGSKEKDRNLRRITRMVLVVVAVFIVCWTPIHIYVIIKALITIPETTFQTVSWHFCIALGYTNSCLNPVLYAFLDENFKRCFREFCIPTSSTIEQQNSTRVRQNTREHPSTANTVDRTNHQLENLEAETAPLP

[36] = tested on: Rattus norvegicus; assay: Toxicity in Sprague-Dawley rat assessed as depression of mean arterial blood pressure at 5 mg/kg, iv administered for 60 secs measured for 30 mins; assay type: organism-based; parameters: dose 5 mg/kg, route intravenous; settings: in vivo, 0.5 h; outline: as §4
[37] = tested on: Rattus norvegicus; assay: Toxicity in Sprague-Dawley rat assessed as depression of heart rate at 5 mg/kg, iv administered for 60 secs measured for 30 mins; assay type: organism-based; parameters: dose 5 mg/kg, route intravenous; settings: in vivo, 0.5 h; outline: as §4

## CN1CC[C@]23c4c5ccc(O)c4O[C@H]2[C@@H](O[C@@H]2O[C@H](C(=O)O)[C@@H](O)[C@H](O)[C@H]2O)C=C[C@H]3[C@H]1C5
[1]
  Activity: Active
[2]
  Activity: Active
[3]
  Activity: Active

## CN1CC[C@]23c4c5ccc(O)c4O[C@H]2[C@@H](O)C=C[C@H]3[C@H]1C5.CN1CC[C@]23c4c5ccc(O)c4O[C@H]2[C@@H](O)C=C[C@H]3[C@H]1C5.O=S(=O)(O)O
[4]
  Time: 2.5 h
[5]
  MPE: 45%
[2]
  MPE: 72%

## CN1CC[C@]23c4c5ccc(O)c4O[C@H]2[C@@H](O[C@H]2O[C@H](CO)[C@@H](O)[C@H](O)[C@@H]2O)C=C[C@H]3[C@H]1C5
[6]
  Time: 5 h
[7]
  MPE: 56%
[8]
  Time: 5 h
[9]
  MPE: 56%
[4]
  Time: 5 h
[10]
  Activity: inactive
[11]
  MPE: 54%
[12]
  MPE: 100%
[13]
  Activity: 100%
[14]
  Time: 5 h
[15]
  IC50: 0.02 mg/kg
[16]
  Activity: inactive
[17]
  Time: 3.5 h
[18]
  MPE: 51%
[1]
  MPE: 100%
[19]
  Activity: Non-toxic
[20]
  Time: 2 h
[21]
  MPE: 84%
[22]
  Activity: Non-toxic
[5]
  MPE: 83%
[23]
  MPE: 57%
[24]
  MPE: 19%
[25]
  MPE: 100%
[26]
  MPE: 55%
[27]
  Time: 5 h
[28]
  Activity: Non-toxic
[29]
  MPE: 100%
[30]
  MPE: 100%
[31]
  MPE: 100%
[32]
  Time: 5 h
[33]
  MPE: 50%
[34]
  MPE: 22%
[2]
  MPE: 100%
[35]
  KiH: 1.7 nM
  KiL: 55 nM
[3]
  Activity: Active

## CN1CC[C@]23c4c5ccc(O)c4O[C@H]2[C@@H](O)C=C[C@H]3[C@H]1C5 [MORPHINE]
[36]
  Activity: Toxic
[1]
  MPE: 35%
[19]
  Activity: Non-toxic
[37]
  Activity: Toxic

## CN1CC[C@]23c4c5ccc(O)c4O[C@H]2[C@@H](O)C=C[C@H]3[C@H]1C5
[35]
  KiH: 2.5 nM
  KiL: 113 nM
[3]
  Activity: Active
